Reference: ChEMBL document CHEMBL3297682, “Synthesis and anticancer activity of γ-(triazolyl ethylidene)butenolides and polyfunctional pyrrolinones” (Eur J Med Chem, 2014)
Activity calls are given as the source filed them. The calls are words filed in the database; no cut-off is given here.

Legend:
MDA-MB-231 [1] = test: Antiproliferative activity against human MDA-MB-231 cells after 24 hrs by MTT assay; assay type: functional, cell-based; settings: MDA-MB-231, 24 h
In short: (§1)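 1×10^4 cells/well seeded in DMEM with 10% FBS and antibiotic-antimycotic, grown 24 h at 37 °C under 5% CO2. Compounds diluted in phenol red-free DMEM with 2% FBS and given for 24 h, with vehicle control. MTT (5 mg/mL, 20 µL) added for 3 h. Formazan dissolved in DMSO, absorbance read at 570 nm. IC50 is the concentration giving 50% growth inhibition.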

HEK293 = test: Cytotoxicity against human HEK293 cells after 24 hrs by MTT assay; assay type: cell-based; settings: HEK293, 24 h; in short: as §1
MCF7 = test: Antiproliferative activity against human MCF7 cells after 24 hrs by MTT assay; assay type: functional, cell-based; settings: MCF7, 24 h; in short: as §1
PC-3 = test: Antiproliferative activity against human PC3 cells after 24 hrs by MTT assay; assay type: functional, cell-based; settings: PC-3, 24 h; in short: as §1
U-937 = test: Antiproliferative activity against human U937 cells after 24 hrs by MTT assay; assay type: functional, cell-based; settings: U-937, 24 h; in short: as §1
HCT-116 = test: Antiproliferative activity against human HCT116 cells after 24 hrs by MTT assay; assay type: functional, cell-based; settings: HCT-116, 24 h; in short: as §1
MDA-MB-231 [2] = test: Induction of reactive oxygen species production in human MDA-MB-231 cells after 24 hrs by DCFH-DA dye based flow cytometry; assay type: functional, cell-based
In short: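 MDA-MB-231 cells (1×10^6) seeded 24 h in six-well plates, then treated 24 h. Cells harvested, washed in PBS and fixed in absolute methanol. Cells resuspended in PBS with 15 µg/mL DCFH-DA for 30 min in the dark, then pelleted, taken up in PBS, and fluorescence read by flow cytometry.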

| IC50 (MDA-MB-231 [1]) [µM] | IC50 (MCF7) [µM] | IC50 (PC-3) [µM] | IC50 (U-937) [µM] | IC50 (HCT-116) [µM] | Compound | IC50 (HEK293) [µM] | Activity (MDA-MB-231 [2]) |
| --- | --- | --- | --- | --- | --- | --- | --- |
| > 100 | 53.6 | > 100 | > 100 | > 100 | O=C1O/C(=C\Cn2cc(CCCCO)nn2)C(OCc2ccccc2)=C1OCc1ccccc1 | > 100 |  |
| 87.5 | 35 | > 100 | > 100 | > 100 | COC1=C(OC)/C(=C/Cn2cc(CCCCO)nn2)OC1=O | > 100 |  |
| 82.2 | 24 | 84.2 | 54 | 74.3 | Cc1ccc(-c2cn(CCC3(O)NC(=O)C(OCc4ccccc4)=C3OCc3ccccc3)nn2)cc1 (stereo not given) | 45 |  |
| > 100 | 39.2 | > 100 | > 100 | 51.2 | O=C1NC(O)(CCn2cc(Cc3ccccc3)nn2)C(OCc2ccccc2)=C1OCc1ccccc1 (stereo not given) | 86 |  |
| > 100 | > 100 | > 100 | > 100 | > 100 | COC1=C(OC)/C(=C/Cn2cc(C3CC3)nn2)OC1=O | > 100 |  |
| 13.1 | > 100 | 67.2 | > 100 | > 100 | O=C1NC(O)(CCn2cc(C3=CCCCC3)nn2)C(OCc2ccccc2)=C1OCc1ccccc1 (stereo not given) | 70 | Active |
| > 100 | > 100 | > 100 | > 100 | > 100 | O=C1O/C(=C\Cn2cc(C3CC3)nn2)C(OCc2ccccc2)=C1OCc1ccccc1 | > 100 |  |
| 29.2 | 40 | 71.3 | > 100 | 83.1 | O=C1O/C(=C\Cn2cc(Cc3ccccc3)nn2)C(OCc2ccccc2)=C1OCc1ccccc1 | 70 | Active |
| > 100 | > 100 | > 100 | > 100 | 64.3 | CCCCc1cn(C/C=C2\OC(=O)C(OCc3ccccc3)=C2OCc2ccccc2)nn1 | > 100 |  |
| > 100 | > 100 | > 100 | > 100 | > 100 | CCCCCc1cn(C/C=C2\OC(=O)C(OCc3ccccc3)=C2OCc2ccccc2)nn1 | > 100 |  |
| > 100 | > 100 | > 100 | 30 | > 100 | COC1=C(OC)/C(=C/Cn2cc(-c3ccc(C(C)(C)C)cc3)nn2)OC1=O | > 100 |  |
| > 100 | > 100 | > 100 | 70.2 | > 100 | O=C1O/C(=C\Cn2cc(-c3ccccn3)nn2)C(OCc2ccccc2)=C1OCc1ccccc1 | > 100 |  |
| 44 | > 100 | > 100 | > 100 | > 100 | O=C1O/C(=C\Cn2cc(-c3ccccc3)nn2)C(OCc2ccccc2)=C1OCc1ccccc1 | > 100 |  |
| > 100 | > 100 | > 100 | > 100 | > 100 | COC1=C(OC)/C(=C/Cn2cc(Cc3ccccc3)nn2)OC1=O | > 100 |  |
| > 100 | 46.2 | > 100 | 90.2 | > 100 | CCCCCCCCN1C(=O)C(OCc2ccccc2)=C(OCc2ccccc2)/C1=C/Cn1cc(-c2ccccn2)nn1 | 83 |  |

Second part, the compound before the results:

| Compound | IC50 (MDA-MB-231 [1]) [µM] | IC50 (MCF7) [µM] | IC50 (PC-3) [µM] | IC50 (U-937) [µM] | IC50 (HCT-116) [µM] | IC50 (HEK293) [µM] | Activity (MDA-MB-231 [2]) |
| --- | --- | --- | --- | --- | --- | --- | --- |
| CC/C(=C(\c1ccccc1)c1ccc(OCCN(C)C)cc1)c1ccccc1 [TAMOXIFEN] | 14 | 6 | 7 |  |  | 50 |  |
| COC1=C(OC)/C(=C/Cn2cc(-c3ccccc3)nn2)OC1=O | > 100 | > 100 | > 100 | > 100 | > 100 | > 100 |  |
| CCCc1cn(C/C=C2\OC(=O)C(OCc3ccccc3)=C2OCc2ccccc2)nn1 | > 100 | > 100 | > 100 | > 100 | > 100 | > 100 |  |
| CCCc1cn(C/C=C2/C(OCc3ccccc3)=C(OCc3ccccc3)C(=O)N2CCC)nn1 | > 100 | 66.8 | > 100 | 80.5 | > 100 | 82 |  |
| CCCc1cn(CCC2(O)C(OCc3ccccc3)=C(OCc3ccccc3)C(=O)N2CCC)nn1 (stereo not given) | > 100 | > 100 | 35 | > 100 | > 100 | 90 |  |
| CC(C)(C)c1ccc(-c2cn(C/C=C3\OC(=O)C(OCc4ccccc4)=C3OCc3ccccc3)nn2)cc1 | 51.2 | > 100 | > 100 | > 100 | > 100 | > 100 |  |
| CCCCCCc1cn(C/C=C2\OC(=O)C(OC)=C2OC)nn1 | 74.7 | > 100 | > 100 | > 100 | > 100 | > 100 |  |
| CC(C)(C)c1ccc(-c2cn(CCC3(O)C(OCc4ccccc4)=C(OCc4ccccc4)C(=O)N3CCc3ccccc3)nn2)cc1 (stereo not given) | > 100 | 32 | 65.5 | 60.2 | > 100 | 71 |  |
| CCCCCCCCN1C(=O)C(OCc2ccccc2)=C(OCc2ccccc2)C1(O)CCn1cc(-c2ccccn2)nn1 (stereo not given) | > 100 | 24.3 | 80.3 | 84.2 | > 100 | > 100 |  |
| CCCCCC(O)c1cn(C/C=C2\OC(=O)C(OC)=C2OC)nn1 (stereo not given) | 35.5 | > 100 | > 100 | > 100 | > 100 | 80 |  |
| COC1=C(OC)/C(=C/Cn2cc(-c3ccccn3)nn2)OC1=O | > 100 | > 100 | > 100 | > 100 | > 100 | > 100 |  |
| CC(C)(C)c1ccc(-c2cn(CCC3(O)NC(=O)C(OCc4ccccc4)=C3OCc3ccccc3)nn2)cc1 (stereo not given) | > 100 | 25.1 | 43 | 56.5 | > 100 | > 100 |  |
| O=C1O/C(=C\Cn2cc(C3=CCCCC3)nn2)C(OCc2ccccc2)=C1OCc1ccccc1 | > 100 | > 100 | 55.6 | > 100 | > 100 | > 100 |  |
| Cc1ccc(-c2cn(C/C=C3\OC(=O)C(OCc4ccccc4)=C3OCc3ccccc3)nn2)cc1 | > 100 | > 100 | > 100 | > 100 | > 100 | > 100 |  |
| COC1=C(OC)/C(=C/Cn2cc(CO)nn2)OC1=O | > 100 | 35 | > 100 | > 100 | > 100 | > 100 |  |
